Data as given in the EternaBench riboswitch data.

Test system: MS2 coat protein
Test: apparent Kd, MS2 coat protein; higher = weaker binding; RNA-MaP array; FMN 200 µM where present
How it was run: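 In 100 mM Tris-HCl pH 7.5, 80 mM KCl, 4 mM MgCl2, BSA, DTT, yeast tRNA and Tween-20, SNAP-549-labelled MS2 coat protein was titrated from 0.7 or 1.5 nM, doubling to 3 µM, over designs transcribed by stalled E. coli RNA polymerase on Illumina sequencing-chip clusters. This was done first without ligand, then with ligand held constant. After green signal was normalised to red-channel RNA signal and control-cluster median Fmax, the apparent Kd was taken as the median of filtered per-cluster binding-curve fits.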

[1] = designed as: OFF switch for flavin mononucleotide, no ligand
[2] = ligand present: flavin mononucleotide, designed as: OFF switch for flavin mononucleotide
[3] = designed as: ON switch for flavin mononucleotide, no ligand
[4] = ligand present: flavin mononucleotide, designed as: ON switch for flavin mononucleotide

| Sequence | apparent Kd [1] | apparent Kd [2] | apparent Kd [3] | apparent Kd [4] |
| --- | --- | --- | --- | --- |
| AAAUUCUGAGGAUAUCGAUGUUUGUACAUGAGGAUCACCCAUGUCCUUUUUAUUUAAUCCCGAGAAGGCAGUGUAU | 29 nM | 25.8 nM | – | – |
| AAAUUGUGAGGAUAUUCGAUGUACUCGGAGACGAGUAUAUCGGAGAAGGCACAUGAGGAUCACCCAUGUUCCUU | 17.6 nM | 92.6 nM | – | – |
| AAAUUUAACGAAGGAUAUGGUUACAUGAGGAUCACCCAUGUAUAUUUUGUGAUCUUGUUAAAGUACCAGAAGGUCGUAUACAUA | 173 nM | 400 nM | – | – |
| AAAUUUUGUCAAGGAUAUGUAUAAAAGAGAAGAAAACAUGAGGAUCACCCAUGUAUAUGGUGGGAACAGAAGGUGAAUAAGUAA | 164 nM | 154 nM | – | – |
| AAAUUUUGUCAAGGAUAUGUAUAAAAGAGUUGAAAACAUGAGGAUCACCCAUGUAUAUGGUGGGAACAGAAGGUGAAUAAGUAA | 190 nM | 182 nM | – | – |
| AACAAACAUGAGGAUCACCCAUGUCAGGAUAUGGCGGCUAGUGUGCCACCGUACACUACCAGAAGGGACUGGGU | 212 nM | 151 nM | – | – |
| AACAAUCUAUCUGAGGAUAUUAUGAAAUAAACAUGAGGAUCACCCAUGUGCAGGAAAACUGCAUAUGAGAAGGCAGAUAGAUUGA | – | – | 428 nM | 18.5 nM |
| AACACAACAUGAAACAUGAGGAUCACCCAUGUUGUUUGUAAUCAGGAUAUGAUUUUAAUAAUGAAUUAGAAGGGAUAUGGAUUU | – | – | 28.9 nM | 36.9 nM |
| AACAGACAUGAGGAUCACCCAUGUAGAAUUAUGGGAGGAUAUACAAAGACGAGAGUCAGAGUAGAAGGCCUAGGAC | – | – | 46.5 nM | 29.9 nM |
| AACAGGACAGGAUAUACAUGAGGAUCACCCAUGUGAGAAUUAAGUAGAUUACCACAAAGUAGAAGGGUCCUGGA | 50.4 nM | 87.2 nM | – | – |
| AACAGGUUCACAUGAGGAUCACCCAUGUUAGCCUAACGUAGGAGAAGGACGGUAGCUGGGCUGACGUAGGAUAUCCUACUGUGA | – | – | 9.22 nM | 4.8 nM |
| AACAGUAGAGGAUAUACAUGAGGAUCACCCAUGUGAUUAUUACGUGGCGUACCACGAAGUAGAAGGCUACUGGA | 61 nM | 203 nM | – | – |
| AACAUGAGGAUCACCCAUGUCCCACCAGAAGGCUGGCGGUCGUGAGAAAGGCCACGACAAAUAACAGAGGAUAUGGUGAAUGCA | – | – | 101 nM | 19.1 nM |
| AACAUUGACAAGAAGGCAAACAUGAGGAUCACCCAUGUUCUGCAUGUAUAUUGAGGAUAUUGCCAAUGUAUGUGGAUCACCCAA | 6.76 nM | 14.8 nM | – | – |
| AACCACGUUAGAUUAAGCGUGACAUGAGGAUCACCCAUGUGUCAGGAUAUACAUGGGCGGGCCCAGUAGAAGGGACUUAAUAGC | – | – | 146 nM | 91 nM |
| AACCUAUUACAGAAGGCCAGCUACAUGAGGAUCACCCAUGUCGAGUCAUGGAGGAUAUGUAGUAAUUUACUCACAAAUAAGUGC | – | – | 33.6 nM | 5.16 nM |
| AACCUAUUACAGAAGGCCAGCUACAUGAGGAUCACCCAUGUCGAGUCAUGGAGGAUAUGUAGUAAUUUGCACGCGGACGAGUAC | – | – | 52.6 nM | 5.82 nM |
| AACGUGUGAGGAUAUGCCGUGCCCUUCCGGAAGGAGCGGGUGCAGAAGGCACAUGAGGAUCACCCAUGUCGGCA | 33.9 nM | 49.8 nM | – | – |
| AACGUGUGAGGAUAUUAGUUGUACGUCAAUAGACGUAUAAGUGAGAAGGCACAUGAGGAUCACCCAUGUUCCUG | 23.9 nM | 195 nM | – | – |
| AACUAUGAAUUGAUAGUGUCUGACAGAAGGCAAUAGGUUGUGACCGACAUGAGGAUCACCCAUGUUGAGGAUAUGUCUAGCUAC | 53.2 nM | 366 nM | – | – |
| AACUCACAUGAGGAUCACCCAUGUGAGGAUAUAUUAUUAUGGCUGUUAUGCUGUAGUGGUAGAAGGCGCGUGAU | 33.2 nM | 28.7 nM | – | – |
| AACUCUGAGAAGGAUAUUCAAUGGGAAACGAUGGAAGAAGGUUUCACAUGAGGAUCACCCAUGUCGAAUAGUGA | 71.9 nM | 63.9 nM | – | – |
| AACUGACAUGAGGAUCACCCAUGUCAGGAUAUGACUUGAUAGAAAAAAAAAUAUCAUGUCAGAAGGGACAUGAA | 16.4 nM | 13.5 nM | – | – |
| AACUUGCGCACAGGAUAUCCACGGAGCGGACGUGGAGAAGGGUGACAUGAGGAUCACCCAUGUACGUAAGUCUAGAUCACUUCC | – | – | 198 nM | 19.1 nM |
| AAGAACUAAGGAUAUACAUGAGGAUCACCCAUGUCUUUUACAUGUUACUGGCCCGCAUGUAGAAGGUAGAAAAG | 78.6 nM | 135 nM | – | – |
| AAGAAGUAAGGAUAUGGCCGGGUCCCUGGGUUUGGACCCGGCUAGAAGGUACAUGAGGAUCACCCAUGUAAGAA | 14.7 nM | 15.4 nM | – | – |
| AAGAAGUCAGGAUAUGCAUGGCGGGACUUGCGUCGUGGCGUGCAGAAGGGACAUGAGGAUCACCCAUGUGGAGA | 124 nM | 249 nM | – | – |
| AAGAAGUGAGGAUAUACGCGAACAAAAAAAAAAAAGAAAGCGUAGAAGGCACAUGAGGAUCACCCAUGUCAAAA | 26.1 nM | 27.3 nM | – | – |

| Sequence | apparent Kd [1] | apparent Kd [2] | apparent Kd [3] | apparent Kd [4] |
| --- | --- | --- | --- | --- |
| AAGAAGUGAGGAUAUGUCUGUGCGAAAAAAAAAAAGUGCAGACAGAAGGCACAUGAGGAUCACCCAUGUCAAAA | 25.6 nM | 37.1 nM | – | – |
| AAGACACAUCUAGGAUAUGGUGAUGCUCAGAACACAUGAGGAUCACCCAUGUAGCUUGUGUAUAAUCAGAAGGAGAACCGUGUA | – | – | 36.4 nM | 259 nM |
| AAGAGAAAAGCAGGAUAUCUAUAGGCUCCUUAACAUGAGGAUCACCCAUGUAGAGAAGGGCUAAGACCGACUCUUCGGAGUUGA | 9.23 nM | 27.6 nM | – | – |
| AAGCAUUGGCUUCUCAUCUACAUGAGGAUCACCCAUGUCGGGAGAAGGAGGCUUUGACGACUAGCCUAGGAUAUCCUAACGUGC | 5.65 nM | 6.15 nM | – | – |
| AAGCGAGGGACAGGAUAUGCGGCGAAACUCGCCGCAGAAGGGUCGACAUGAGGAUCACCCAUGUCCUUACGCUCCAAGUAAAGG | – | – | 216 nM | 436 nM |
| AAGCGAGGGACAGGAUAUGCGGCGGAACUCGCCGCAGAAGGGUCGACAUGAGGAUCACCCAUGUCCUUACGCUCCAAGUAGAGG | – | – | 181 nM | 451 nM |
| AAGGAUAGAGGAUAUACAUAGAUACAGAUUCAUGUAGACCUACAUGAGGAUCACCCAUGUAGAAGGCUAUCCUA | 19.2 nM | 113 nM | – | – |
| AAGUAGAUCCGAGGAUAUACAAACCGGAAACGGUACAUGAGGAUCACCCAUGUAGAAGGCGGAUCUACAGGUACUAAAGUACCA | 5.33 nM | 8.68 nM | – | – |
| AAGUAGGCAGGAUAUACAUGAGGAUCACCCAUGUGCCCAUGAAAGGUACUUUCGAAAGGUAGAAGGGCCUACAA | 16.5 nM | 35.6 nM | – | – |
| AAGUCGGUAGAUAAUAAUGAUUACAUGAGGAUCACCCAUGUAUAGGAUAUCGUCAGGAAUACUGACGAGAAGGAUACAUCCGAC | 17.6 nM | 30 nM | – | – |
| AAGUCGUGAGGAUAUACAUGGAUAUACAUUUAUGUAGACCUACAUGAGGAUCACCCAUGUAGAAGGCACGAAUA | 45.4 nM | 115 nM | – | – |
| AAGUUAUUAGGAUAUACUUGUGCGAUUUAUACGUUGAUAUUACAUGAGGAUCACCCAUGUAGAAGGAAUAAAAA | 20.8 nM | 17.4 nM | – | – |
| AAGUUUGUACGAGGAUAUCAGUUGUAUCUAAAUUCAACAUGAGGAUCACCCAUGUUGCAAUAGGGUGAGAAGGCGUGUGGGCAA | – | – | 44.6 nM | 37.9 nM |
| AAGUUUGUACGAGGAUAUCAGUUGUUUCUAAAUUCAACAUGAGGAUCACCCAUGUAGCAAUGGAGUGAGAAGGCGUGUGGGCAA | – | – | 457 nM | 240 nM |
| AAUAAACUCACAGGAUAUAGCAGAGGUCGCGUGAACUUACAGGCGACGAGGCUAGAAGGGUGACCACAUGAGGAUCACCCAUGU | – | – | 858 nM | 95.8 nM |
| AAUAAACUCACAGGAUAUAGCAGAGGUCGCUUGAACUUACAGGCGACGAGGCUAGAAGGGUGACCACAUGAGGAUCACCCAUGU | – | – | 1190 nM | 135 nM |
| AAUAAACUCACAGGAUAUAGCAGCGGUCGCGUGAACUUACAGGCGACGAGGCUAGAAGGGUGACCACAUGAGGAUCACCCAUGU | – | – | 817 nM | 219 nM |
| AAUAAACUCACAGGAUAUAGCAUCGUCGUUGCGAACUUAGCGACGACGAUGCUAGAAGGGUGUAUACAUGAGGAUCACCCAUGU | – | – | 23 nM | 11.2 nM |
| AAUAACAGAGGAUAUACUAUUUUAUGUGUUUAUUGUUUUAAACAUGAGGAUCACCCAUGUAGAAGGCUGAAUAA | 29.3 nM | 44.3 nM | – | – |
| AAUAACAGAGGAUAUACUAUUUUAUGUGUUUGUUAUUUUAAACAUGAGGAUCACCCAUGUAGAAGGCUGAAUGA | 26.4 nM | 26.4 nM | – | – |
| AAUAACCAAGGAUAUACAUGAGGAUCACCCAUGUGGCGUCUGCGAGCUACAUCCCUUAGUAGAAGGUGGACCAG | 23.4 nM | 27 nM | – | – |
| AAUAGGCUCGCGCAGGAUAUGGAUCAUUCCACAUGAGGAUCACCCAUGUUAAGGAGCCCUUGCAUCCAGAAGGGUGUUGGUCUUU | – | – | 35.7 nM | 13.1 nM |
| AAUAUAAAGAGCUGGUAAAACUCGACAUGAGGAUCACCCAUGUAGGAUAUCAGCACGAUAAGUGCUGAGAAGGACAUCCAGCUC | 15.4 nM | 17.6 nM | – | – |
| AAUAUAAAGAGCUGGUAACUCAAAACAUGAGGAUCACCCAUGUAGGAUAUCAGCACGAUAAGUGCUGAGAAGGACAUCCAGCUC | 16.5 nM | 17.2 nM | – | – |
| AAUAUAGAGCUGGAAUAAAACAUCACAUGAGGAUCACCCAUGUAGGAUAUCAGCACGAUAAGUGCUGAGAAGGACAUCCAGCUC | 14.9 nM | 14.1 nM | – | – |
| AAUAUGAGCUGGUAUAAAUCCGAAACAUGAGGAUCACCCAUGUAGGAUAUCAGCACGAUAAGUGCUGAGAAGGACAUCCAGCUC | 15.2 nM | 16.2 nM | – | – |
| AAUAUGUUGCAGAAGGCCAUGUUGUGGUAGUACCUCAUGACAUGAGGAUCACCCAUGUCUGUGAUGGAGGAUAUGCAAUAUAUU | 8.87 nM | 14.8 nM | – | – |
